Active and inactive are the calls of the source. The calls are words filed in the database; no cut-off is given here.
Each molecule was assayed on HCT-116 (assay: Cell cycle arrest in human HCT116 cells assessed as reduction in cell levels at M-phase at 0.001 to 10 uM after 24 hrs by EdU-staining based high content imaging analysis). Conditions: not given.
Type: functional
Procedure, shortened: (§1)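 HCT-116 cells plated on poly-lysine-coated plates overnight, then treated 24 h with compound (DMSO stock diluted into McCoy's medium with 10% FBS). EdU labelling of newly synthesized DNA, 4% formaldehyde fixation, then high-content imaging in three fluorescent channels for total cell count, DNA content and S-phase cells. Means of three biological replicates, SEM.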
`CC(=O)Nc1ccc(-c2c(C)nn(-c3nc(-c4ccc(Cl)c(Cl)c4)c(SC(C)C)s3)c2C(=O)O)cc1` was tested, and the Activity was “inactive”.

What follows are molecules tested on HCT-116 (assay: Cell cycle arrest in human HCT116 cells assessed as reduction in cell levels at S/G2 phase at 0.001 to 10 uM after 24 hrs by EdU-staining based high content imaging analysis). Conditions: not given.
Type: functional
Procedure, shortened: as §1
For `CC(=O)Nc1ccc(-c2c(C)nn(-c3nc(-c4ccc(Cl)c(Cl)c4)c(SC(C)C)s3)c2C(=O)O)cc1`, the Activity was “inactive”.

What follows are molecules tested on HCT-116 (assay: Cell cycle arrest in human HCT116 cells assessed as reduction in cell levels at S-phase at 0.001 to 10 uM after 24 hrs EdU-staining based high content imaging analysis). Conditions: not given.
Type: functional
Procedure, shortened: as §1
For `CC(=O)Nc1ccc(-c2c(C)nn(-c3nc(-c4ccc(Cl)c(Cl)c4)c(SC(C)C)s3)c2C(=O)O)cc1`, the Activity was “inactive”. In the case of `Cc1nn(-c2nc(-c3ccc(Cl)c(Cl)c3)c(SC(C)C)s2)c(C(=O)O)c1-c1cnccn1`, the Activity is reported as “Active”.

Each molecule was assayed on BJAB (assay: Antiproliferative activity against human BJAB cells after 4 days). Conditions: Homo sapiens, BJAB, 96 h.
Type: functional, cell-based
Molecule `O=C(O)/C(Cc1ccccc1[N+](=O)[O-])=N\Nc1nc(-c2ccc(Cl)c(Cl)c2)cs1` has an IC50 of 20 µM.

Same assay, conditions: Homo sapiens, BJAB, 96 h; read-out: EC50
Work on `Cc1cccc(-c2c(C)nn(-c3nc(-c4ccc(Cl)c(Cl)c4)c(SC(C)C)s3)c2C(=O)O)c1` yielded an EC50 of 17 µM. `COc1ccc(-c2c(C)nn(-c3nc(-c4ccc(Cl)c(Cl)c4)c(SC(C)C)s3)c2C(=O)O)cc1` gave an EC50 of 2.1 µM. `CNc1cc(-c2c(C)nn(-c3nc(-c4ccc(Cl)c(Cl)c4)c(SC(C)C)s3)c2C(=O)O)ccn1` showed an EC50 of 18 µM. `COC(=O)c1c(Cc2ccccc2[N+](=O)[O-])c(C)nn1-c1nc(-c2ccc(Cl)c(Cl)c2)cs1` gave an EC50 of 377 µM. `Cc1ccc(-c2c(C)nn(-c3nc(-c4ccc(Cl)c(Cl)c4)c(SC(C)C)s3)c2C(=O)O)cc1` showed an EC50 of 3.8 µM. `CCSc1sc(-n2nc(C)c(Cc3ccccc3[N+](=O)[O-])c2C(=O)O)nc1-c1ccc(Cl)c(Cl)c1` gave an EC50 of 59 µM. With `COc1cc(-c2c(C)nn(-c3nc(-c4ccc(Cl)c(Cl)c4)c(SC(C)C)s3)c2C(=O)O)cc(C(F)(F)F)c1` the EC50 was 1.38 µM. `Cc1nn(-c2nc(-c3ccc(Cl)c(Cl)c3)c(SC(C)C)s2)c(C(=O)O)c1-c1cnn(C)c1` gave an EC50 of 6.8 µM. Work on `Cc1cc(Cl)cc(-c2c(C)nn(-c3nc(-c4ccc(Cl)c(Cl)c4)c(SC(C)C)s3)c2C(=O)O)c1` yielded an EC50 of 0.663 µM. With `COc1ccccc1-c1c(C)nn(-c2nc(-c3ccc(Cl)c(Cl)c3)c(SC(C)C)s2)c1C(=O)O` the EC50 was 14.7 µM. `Cc1nn(-c2nc(-c3ccc(Cl)c(Cl)c3)c(SC(C)C)s2)c(C(=O)O)c1-c1cccc(C(F)(F)F)c1` showed an EC50 of 22 µM. Work on `CC(=O)Nc1ccc(-c2c(C)nn(-c3nc(-c4ccc(Cl)c(Cl)c4)c(SC(C)C)s3)c2C(=O)O)cc1` yielded an EC50 of 139 µM. In the case of `Cc1nn(-c2nc(-c3ccc(Cl)c(Cl)c3)c(SC(C)C)s2)c(C(=O)O)c1-c1ccccc1[N+](=O)[O-]`, the EC50 is reported as 4.7 µM. Molecule `Cc1nn(-c2nc(-c3ccc(Cl)c(Cl)c3)c(SC(C)C)s2)c(C(=O)O)c1-c1ccccc1Cl` has an EC50 of 13.1 µM. Molecule `Cc1nn(-c2nc(-c3ccc(Cl)c(Cl)c3)c(SC(C)C)s2)c(C(=O)O)c1-c1cc(C(F)(F)F)cc(C(F)(F)F)c1` has an EC50 of 1.8 µM. Molecule `Cc1cc(-c2c(C)nn(-c3nc(-c4ccc(Cl)c(Cl)c4)c(SC(C)C)s3)c2C(=O)O)cc(C)n1` has an EC50 of 0.58 µM. For `Cc1nn(-c2nc(-c3ccc(Cl)c(Cl)c3)c(SC(C)C)s2)c(C(=O)O)c1-c1cncnc1`, the EC50 was 22 µM. `Cc1nn(-c2nc(-c3ccc(Cl)c(Cl)c3)c(SC(C)C)s2)c(C(=O)O)c1-c1ccc(C(F)(F)F)cc1` was tested, and the EC50 was 3.5 µM. `COc1cc(Cl)cc(-c2c(C)nn(-c3nc(-c4ccc(Cl)c(Cl)c4)c(SC(C)C)s3)c2C(=O)O)c1` showed an EC50 of 0.76 µM. In the case of `Cc1nn(-c2nc(-c3ccc(Cl)c(Cl)c3)c(SC(C)C)s2)c(C(=O)O)c1-c1cccc(F)c1`, the EC50 is reported as 0.9 µM. Molecule `COc1cncc(-c2c(C)nn(-c3nc(-c4ccc(Cl)c(Cl)c4)c(SC(C)C)s3)c2C(=O)O)c1` has an EC50 of 21 µM. `COc1cc(C#N)cc(-c2c(C)nn(-c3nc(-c4ccc(Cl)c(Cl)c4)c(SC(C)C)s3)c2C(=O)O)c1` was tested, and the EC50 was 5.2 µM. `Cc1cc(C)cc(-c2c(C)nn(-c3nc(-c4ccc(Cl)c(Cl)c4)c(SC(C)C)s3)c2C(=O)O)c1` was tested, and the EC50 was 2.7 µM. In the case of `Cc1nn(-c2nc(-c3ccc(Cl)c(Cl)c3)c(SC(C)C)s2)c(C(=O)O)c1-c1ccccc1`, the EC50 is reported as 3 to 3.4 µM. `COc1cccc(-c2c(C)nn(-c3nc(-c4ccc(Cl)c(Cl)c4)c(SC(C)C)s3)c2C(=O)O)c1` was tested, and the EC50 was 14 µM. `COc1ccc(C)cc1-c1c(C)nn(-c2nc(-c3ccc(Cl)c(Cl)c3)c(SC(C)C)s2)c1C(=O)O` showed an EC50 of 9.5 µM. Molecule `Cc1nn(-c2nc(-c3ccc(Cl)c(Cl)c3)c(SC(C)C)s2)c(C(=O)O)c1-c1ccc(Cl)cc1` has an EC50 of 2.5 µM. Work on `Cc1nn(-c2nc(-c3ccc(Cl)c(Cl)c3)c(SC(C)C)s2)c(C(=O)O)c1Cc1ccccc1[N+](=O)[O-]` yielded an EC50 of 20 µM. In the case of `Cc1nn(-c2nc(-c3ccc(Cl)c(Cl)c3)c(SC(C)C)s2)c(C(=O)O)c1-c1cncc(C#N)c1`, the EC50 is reported as 20 µM. In the case of `Cc1nn(-c2nc(-c3ccc(Cl)c(Cl)c3)c(SC(C)C)s2)c(C(=O)O)c1-c1cc(C#N)cc(C(F)(F)F)c1`, the EC50 is reported as 3.6 µM. `COC(=O)c1c(Cc2ccccc2[N+](=O)[O-])c(C)nn1-c1nc(-c2ccc(Cl)c(Cl)c2)c(SC(C)C)s1` gave an EC50 of 93 µM. Molecule `Cc1nn(-c2nc(-c3ccc(Cl)c(Cl)c3)c(SC(C)C)s2)c(C(=O)O)c1-c1cccnc1` has an EC50 of 12 µM. `Cc1nn(-c2nc(-c3ccc(Cl)c(Cl)c3)c(SC(C)C)s2)c(C(=O)O)c1-c1ccccc1C(F)(F)F` showed an EC50 of 5.2 µM. In the case of `Cc1cc(C#N)cc(-c2c(C)nn(-c3nc(-c4ccc(Cl)c(Cl)c4)c(SC(C)C)s3)c2C(=O)O)c1`, the EC50 is reported as 4.8 µM. Work on `Cc1nn(-c2nc(-c3ccc(Cl)c(Cl)c3)c(SC(C)C)s2)c(C(=O)O)c1-c1cnccn1` yielded an EC50 of 14 µM. With `Cc1nn(-c2nc(-c3ccc(Cl)c(Cl)c3)c(SC(C)C)s2)c(C(=O)O)c1-c1cccc(Cl)c1C` the EC50 was 5.1 µM. `CCOc1ncccc1-c1c(C)nn(-c2nc(-c3ccc(Cl)c(Cl)c3)c(SC(C)C)s2)c1C(=O)O` was tested, and the EC50 was 11 µM. In the case of `Cc1nn(-c2nc(-c3ccc(Cl)c(Cl)c3)c(SC(C)C)s2)c(C(=O)O)c1-c1ccncc1`, the EC50 is reported as 5.9 µM. `CCSc1sc(-n2nc(C)c(Cc3ccccc3[N+](=O)[O-])c2C(=O)OC)nc1-c1ccc(Cl)c(Cl)c1` gave an EC50 of 106 µM. For `Cc1nn(-c2nc(-c3ccc(Cl)c(Cl)c3)c(SC(C)C)s2)c(C(=O)O)c1-c1cccc(Cl)c1`, the EC50 was 13.6 µM. For `Cc1ccccc1-c1c(C)nn(-c2nc(-c3ccc(Cl)c(Cl)c3)c(SC(C)C)s2)c1C(=O)O`, the EC50 was 5.5 µM.

Same assay, conditions: bjab
With `Cc1nn(-c2nc(-c3ccc4nccn4c3)c(SC(C)C)s2)c(C(=O)O)c1-c1cc(Cl)cc(Cl)c1` the EC50 was “Not Active”. With `Cc1nn(-c2nc(-c3cccnc3)c(SC(C)C)s2)c(C(=O)O)c1-c1cc(Cl)cc(Cl)c1` the EC50 was “Not Active”.

What follows are molecules tested on HCT-116 (assay: Cell cycle arrest in human HCT116 cells assessed as accumulation at G0/G1 phase at 0.001 to 10 uM after 24 hrs by EdU-staining based high content imaging analysis). Conditions: not given.
Type: functional
Procedure, shortened: as §1
In the case of `CC(=O)Nc1ccc(-c2c(C)nn(-c3nc(-c4ccc(Cl)c(Cl)c4)c(SC(C)C)s3)c2C(=O)O)cc1`, the Activity is reported as “inactive”.

Source: ChEMBL document CHEMBL4219038, “1-Thiazol-2-yl-N-3-methyl-1H-pyrozole-5-carboxylic acid derivatives as antitumor agents” (Bioorg Med Chem Lett, 2017)
